Measured values published in ChEMBL document CHEMBL4689842, “EUbOPEN Chemogenomics Library wave 1” (2021).

Test system: U2OS
Experiment: Multiplex assay against U2OS
Assay type: toxicity, cell-based
Conditions: human
Summary of the method: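 Imaging took place on a CQ1 microscope at 37°C and 5% CO2 once compound had been added to live cells stained at seeding with Hoechst33342, BioTracker Green Microtubule Cytoskeleton Dye, MitoTracker Red and Annexin V Alexa Fluor 680. CellPathfinder machine-learning gating classed cells as Hoechst high-intensity objects or normal cells, classed normal cells as having healthy, pyknosed or fragmented nuclei, and classed pyknosed cells as mitotic or apoptotic. Tubulin, mitochondrial-mass and membrane-permeability phenotypes are per cents of the healthy-nucleus cells.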

[1] = 12 h, 1 µM, compound concentration 1 uM, replicate 1
[2] = 12 h, 1 µM, compound concentration 1 uM, replicate 2
[3] = 12 h, 10 µM, compound concentration 10 uM, replicate 1
[4] = 12 h, 10 µM, compound concentration 10 uM, replicate 2
[5] = 24 h, 1 µM, compound concentration 1 uM, replicate 1
[6] = 24 h, 1 µM, compound concentration 1 uM, replicate 2
[7] = 24 h, 10 µM, compound concentration 10 uM, replicate 1
[8] = 24 h, 10 µM, compound concentration 10 uM, replicate 2
[9] = 48 h, 1 µM, compound concentration 1 uM, replicate 1
[10] = 48 h, 1 µM, compound concentration 1 uM, replicate 2
[11] = 48 h, 10 µM, compound concentration 10 uM, replicate 1
[12] = 48 h, 10 µM, compound concentration 10 uM, replicate 2

OC1(c2ccc(Cl)cc2)CCN(Cc2c[nH]c3ccccc23)CC1
Population Apoptotic (%) [1]: 64% | Population Fragmented Nuclei (%) [1]: 10% | Population Healthy Nuclei (%) [1]: 80% | Population Hoechst High Intensity Objects (%) [1]: 9% | Population Mitochondria Different-Phenotype (%) [1]: 15% | Population Mitotic Cells (%) [1]: 35% | Population Normal (%) [1]: 90% | Population Tubulin-Different-Phenotype (%) [1]: 11% | Total Cell Count [1]: 115 | Population Apoptotic (%) [2]: 0% | Population Fragmented Nuclei (%) [2]: 13% | Population Healthy Nuclei (%) [2]: 77% | Population Hoechst High Intensity Objects (%) [2]: 10% | Population Membrane Permeable-Phenotype (%) [2]: 3% | Population Mitochondria Different-Phenotype (%) [2]: 13% | Population Mitotic Cells (%) [2]: 100% | Population Normal (%) [2]: 89% | Population Pyknosed Nuclei (%) [2]: 9% | Population Tubulin-Different-Phenotype (%) [2]: 9% | Total Cell Count [2]: 78 | Population Apoptotic (%) [3]: 52% | Population Fragmented Nuclei (%) [3]: 15% | Population Healthy Nuclei (%) [3]: 35% | Population Hoechst High Intensity Objects (%) [3]: 5% | Population Membrane Permeable-Phenotype (%) [3]: 10% | Population Mitochondria Different-Phenotype (%) [3]: 92% | Population Mitotic Cells (%) [3]: 47% | Population Normal (%) [3]: 94% | Population Pyknosed Nuclei (%) [3]: 48% | Population Tubulin-Different-Phenotype (%) [3]: 84% | Total Cell Count [3]: 165 | Population Apoptotic (%) [4]: 42% | Population Fragmented Nuclei (%) [4]: 13% | Population Healthy Nuclei (%) [4]: 38% | Population Hoechst High Intensity Objects (%) [4]: 3% | Population Membrane Permeable-Phenotype (%) [4]: 4% | Population Mitochondria Different-Phenotype (%) [4]: 95% | Population Mitotic Cells (%) [4]: 57% | Population Normal (%) [4]: 96% | Population Pyknosed Nuclei (%) [4]: 47% | Population Tubulin-Different-Phenotype (%) [4]: 60% | Total Cell Count [4]: 74 | Population Apoptotic (%) [5]: 50% | Population Fragmented Nuclei (%) [5]: 7% | Population Healthy Nuclei (%) [5]: 82% | Population Hoechst High Intensity Objects (%) [5]: 4% | Population Membrane Permeable-Phenotype (%) [5]: 3% | Population Mitochondria Different-Phenotype (%) [5]: 6% | Population Mitotic Cells (%) [5]: 50% | Population Normal (%) [5]: 95% | Population Pyknosed Nuclei (%) [5]: 9% | Population Tubulin-Different-Phenotype (%) [5]: 10% | Total Cell Count [5]: 119 | Population Apoptotic (%) [6]: 20% | Population Fragmented Nuclei (%) [6]: 5% | Population Healthy Nuclei (%) [6]: 88% | Population Hoechst High Intensity Objects (%) [6]: 8% | Population Membrane Permeable-Phenotype (%) [6]: 4% | Population Mitochondria Different-Phenotype (%) [6]: 13% | Population Mitotic Cells (%) [6]: 80% | Population Normal (%) [6]: 91% | Population Pyknosed Nuclei (%) [6]: 6% | Population Tubulin-Different-Phenotype (%) [6]: 8% | Total Cell Count [6]: 77 | Population Apoptotic (%) [7]: 61% | Population Fragmented Nuclei (%) [7]: 20% | Population Healthy Nuclei (%) [7]: 22% | Population Hoechst High Intensity Objects (%) [7]: 9% | Population Membrane Permeable-Phenotype (%) [7]: 20% | Population Mitochondria Different-Phenotype (%) [7]: 79% | Population Mitotic Cells (%) [7]: 38% | Population Normal (%) [7]: 90% | Population Pyknosed Nuclei (%) [7]: 56% | Population Tubulin-Different-Phenotype (%) [7]: 50% | Total Cell Count [7]: 197 | Population Apoptotic (%) [8]: 66% | Population Fragmented Nuclei (%) [8]: 21% | Population Healthy Nuclei (%) [8]: 27% | Population Hoechst High Intensity Objects (%) [8]: 5% | Population Membrane Permeable-Phenotype (%) [8]: 5% | Population Mitochondria Different-Phenotype (%) [8]: 94% | Population Mitotic Cells (%) [8]: 33% | Population Normal (%) [8]: 94% | Population Pyknosed Nuclei (%) [8]: 51% | Population Tubulin-Different-Phenotype (%) [8]: 52% | Total Cell Count [8]: 85 | Population Apoptotic (%) [9]: 23% | Population Healthy Nuclei (%) [9]: 83% | Population Mitochondria Different-Phenotype (%) [9]: 11% | Population Mitotic Cells (%) [9]: 76% | Population Pyknosed Nuclei (%) [9]: 9% | Population Tubulin-Different-Phenotype (%) [9]: 8% | Total Cell Count [9]: 132 | Population Apoptotic (%) [10]: 41% | Population Fragmented Nuclei (%) [10]: 7% | Population Healthy Nuclei (%) [10]: 81% | Population Hoechst High Intensity Objects (%) [10]: 3% | Population Membrane Permeable-Phenotype (%) [10]: 3% | Population Mitochondria Different-Phenotype (%) [10]: 17% | Population Mitotic Cells (%) [10]: 58% | Population Normal (%) [10]: 96% | Population Pyknosed Nuclei (%) [10]: 11% | Population Tubulin-Different-Phenotype (%) [10]: 16% | Total Cell Count [10]: 85 | Population Apoptotic (%) [11]: 79% | Population Fragmented Nuclei (%) [11]: 37% | Population Healthy Nuclei (%) [11]: 6% | Population Hoechst High Intensity Objects (%) [11]: 12% | Population Membrane Permeable-Phenotype (%) [11]: 25% | Population Mitochondria Different-Phenotype (%) [11]: 87% | Population Mitotic Cells (%) [11]: 20% | Population Normal (%) [11]: 88% | Population Pyknosed Nuclei (%) [11]: 56% | Population Tubulin-Different-Phenotype (%) [11]: 62% | Total Cell Count [11]: 282 | Population Apoptotic (%) [12]: 70% | Population Fragmented Nuclei (%) [12]: 32% | Population Healthy Nuclei (%) [12]: 12% | Population Hoechst High Intensity Objects (%) [12]: 8% | Population Membrane Permeable-Phenotype (%) [12]: 75% | Population Mitochondria Different-Phenotype (%) [12]: 75% | Population Mitotic Cells (%) [12]: 29% | Population Normal (%) [12]: 91% | Population Pyknosed Nuclei (%) [12]: 54% | Population Tubulin-Different-Phenotype (%) [12]: 50% | Total Cell Count [12]: 111

CN1CCN(c2ccc(OC(F)(F)F)c(Nc3ncc4c(n3)-c3c(c(C(N)=O)nn3CCO)CC4)c2)CC1 [ONVANSERTIB]
Population Apoptotic (%) [1]: 36% | Population Fragmented Nuclei (%) [1]: 14% | Population Healthy Nuclei (%) [1]: 78% | Population Hoechst High Intensity Objects (%) [1]: 6% | Population Membrane Permeable-Phenotype (%) [1]: 11% | Population Mitochondria Different-Phenotype (%) [1]: 10% | Population Mitotic Cells (%) [1]: 63% | Population Normal (%) [1]: 94% | Population Pyknosed Nuclei (%) [1]: 7% | Population Tubulin-Different-Phenotype (%) [1]: 13% | Total Cell Count [1]: 569 | Population Apoptotic (%) [2]: 25% | Population Fragmented Nuclei (%) [2]: 11% | Population Healthy Nuclei (%) [2]: 80% | Population Hoechst High Intensity Objects (%) [2]: 14% | Population Membrane Permeable-Phenotype (%) [2]: 0% | Population Mitochondria Different-Phenotype (%) [2]: 14% | Population Mitotic Cells (%) [2]: 75% | Population Normal (%) [2]: 85% | Population Tubulin-Different-Phenotype (%) [2]: 16% | Total Cell Count [2]: 66 | Population Apoptotic (%) [3]: 72% | Population Fragmented Nuclei (%) [3]: 10% | Population Healthy Nuclei (%) [3]: 79% | Population Hoechst High Intensity Objects (%) [3]: 6% | Population Membrane Permeable-Phenotype (%) [3]: 3% | Population Mitochondria Different-Phenotype (%) [3]: 77% | Population Mitotic Cells (%) [3]: 27% | Population Normal (%) [3]: 93% | Population Pyknosed Nuclei (%) [3]: 10% | Population Tubulin-Different-Phenotype (%) [3]: 84% | Total Cell Count [3]: 150 | Population Apoptotic (%) [4]: 40% | Population Fragmented Nuclei (%) [4]: 9% | Population Healthy Nuclei (%) [4]: 78% | Population Hoechst High Intensity Objects (%) [4]: 19% | Population Membrane Permeable-Phenotype (%) [4]: 0% | Population Mitochondria Different-Phenotype (%) [4]: 84% | Population Mitotic Cells (%) [4]: 60% | Population Normal (%) [4]: 80% | Population Pyknosed Nuclei (%) [4]: 12% | Population Tubulin-Different-Phenotype (%) [4]: 78% | Total Cell Count [4]: 61 | Population Apoptotic (%) [5]: 35% | Population Fragmented Nuclei (%) [5]: 14% | Population Healthy Nuclei (%) [5]: 73% | Population Hoechst High Intensity Objects (%) [5]: 7% | Population Membrane Permeable-Phenotype (%) [5]: 12% | Population Mitochondria Different-Phenotype (%) [5]: 17% | Population Mitotic Cells (%) [5]: 64% | Population Normal (%) [5]: 92% | Population Pyknosed Nuclei (%) [5]: 12% | Population Tubulin-Different-Phenotype (%) [5]: 18% | Total Cell Count [5]: 962 | Population Apoptotic (%) [6]: 57% | Population Fragmented Nuclei (%) [6]: 21% | Population Healthy Nuclei (%) [6]: 65% | Population Hoechst High Intensity Objects (%) [6]: 5% | Population Membrane Permeable-Phenotype (%) [6]: 5% | Population Mitochondria Different-Phenotype (%) [6]: 32% | Population Mitotic Cells (%) [6]: 42% | Population Normal (%) [6]: 94% | Population Pyknosed Nuclei (%) [6]: 13% | Population Tubulin-Different-Phenotype (%) [6]: 11% | Total Cell Count [6]: 73 | Population Apoptotic (%) [7]: 82% | Population Healthy Nuclei (%) [7]: 79% | Population Hoechst High Intensity Objects (%) [7]: 4% | Population Membrane Permeable-Phenotype (%) [7]: 1% | Population Mitochondria Different-Phenotype (%) [7]: 77% | Population Mitotic Cells (%) [7]: 17% | Population Normal (%) [7]: 95% | Population Pyknosed Nuclei (%) [7]: 9% | Population Tubulin-Different-Phenotype (%) [7]: 53% | Total Cell Count [7]: 151 | Population Apoptotic (%) [8]: 40% | Population Fragmented Nuclei (%) [8]: 11% | Population Healthy Nuclei (%) [8]: 77% | Population Hoechst High Intensity Objects (%) [8]: 16% | Population Membrane Permeable-Phenotype (%) [8]: 5% | Population Mitochondria Different-Phenotype (%) [8]: 82% | Population Mitotic Cells (%) [8]: 60% | Population Normal (%) [8]: 83% | Population Pyknosed Nuclei (%) [8]: 11% | Population Tubulin-Different-Phenotype (%) [8]: 55% | Total Cell Count [8]: 55 | Population Apoptotic (%) [9]: 62% | Population Fragmented Nuclei (%) [9]: 25% | Population Healthy Nuclei (%) [9]: 56% | Population Hoechst High Intensity Objects (%) [9]: 5% | Population Membrane Permeable-Phenotype (%) [9]: 14% | Population Mitochondria Different-Phenotype (%) [9]: 49% | Population Mitotic Cells (%) [9]: 37% | Population Normal (%) [9]: 94% | Population Pyknosed Nuclei (%) [9]: 18% | Population Tubulin-Different-Phenotype (%) [9]: 13% | Total Cell Count [9]: 1338 | Population Apoptotic (%) [10]: 53% | Population Fragmented Nuclei (%) [10]: 27% | Population Healthy Nuclei (%) [10]: 45% | Population Hoechst High Intensity Objects (%) [10]: 6% | Population Membrane Permeable-Phenotype (%) [10]: 24% | Population Mitochondria Different-Phenotype (%) [10]: 48% | Population Mitotic Cells (%) [10]: 46% | Population Normal (%) [10]: 93% | Population Pyknosed Nuclei (%) [10]: 27% | Population Tubulin-Different-Phenotype (%) [10]: 12% | Total Cell Count [10]: 97 | Population Apoptotic (%) [11]: 91% | Population Fragmented Nuclei (%) [11]: 17% | Population Healthy Nuclei (%) [11]: 63% | Population Hoechst High Intensity Objects (%) [11]: 2% | Population Membrane Permeable-Phenotype (%) [11]: 5% | Population Mitochondria Different-Phenotype (%) [11]: 60% | Population Mitotic Cells (%) [11]: 8% | Population Normal (%) [11]: 97% | Population Pyknosed Nuclei (%) [11]: 19% | Population Tubulin-Different-Phenotype (%) [11]: 43% | Total Cell Count [11]: 153 | Population Apoptotic (%) [12]: 57% | Population Fragmented Nuclei (%) [12]: 20% | Population Hoechst High Intensity Objects (%) [12]: 10% | Population Membrane Permeable-Phenotype (%) [12]: 28% | Population Mitochondria Different-Phenotype (%) [12]: 67% | Population Mitotic Cells (%) [12]: 42% | Population Normal (%) [12]: 89% | Population Pyknosed Nuclei (%) [12]: 15% | Population Tubulin-Different-Phenotype (%) [12]: 57% | Total Cell Count [12]: 59
